CHRM1 agonist = human M1 muscarinic receptor agonists, primary screen, Fluo-8 calcium fluorescence, CHO-K1 cells, HTS; Muscarinic acetylcholine receptor M1 (Homo sapiens), P11229; CHO-K1 hM1, agonist mode; 0% DMSO, 100% acetylcholine EC100; activation, % at 3 µM; 0.33% of 360,000 active; AID 588814, 2011;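 active = activation above the run's mean compound activation plus 3 SD, cut at about 16% in these data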;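 also: peak over basal fluorescence ratio within a 140 s kinetic read after compound addition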
Target sequence (P11229 whole entry, looked up): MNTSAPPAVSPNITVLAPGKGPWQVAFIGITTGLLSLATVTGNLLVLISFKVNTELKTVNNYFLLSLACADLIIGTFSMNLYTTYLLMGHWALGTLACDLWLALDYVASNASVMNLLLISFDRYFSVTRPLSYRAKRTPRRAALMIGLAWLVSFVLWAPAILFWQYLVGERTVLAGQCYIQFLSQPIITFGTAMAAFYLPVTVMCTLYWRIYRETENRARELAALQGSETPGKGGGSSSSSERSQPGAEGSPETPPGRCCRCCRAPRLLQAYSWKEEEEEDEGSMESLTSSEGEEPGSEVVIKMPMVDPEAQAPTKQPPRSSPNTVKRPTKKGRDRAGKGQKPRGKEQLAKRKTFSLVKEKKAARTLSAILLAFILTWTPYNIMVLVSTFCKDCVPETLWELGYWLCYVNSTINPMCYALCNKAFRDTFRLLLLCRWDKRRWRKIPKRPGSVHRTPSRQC
M5 PAM = human M5 muscarinic receptor positive allosteric modulators, primary screen, CHO-K1 cells, Fluo-8 calcium fluorescence | Muscarinic acetylcholine receptor M5 (Homo sapiens), P08912 | CHO-K1 hM5, ACh EC20 PAM; 0% = ACh EC20, 100% = ACh EC100 | activation, % at 3 µM | 0.3% of 360,000 active | AID 624038, 2012;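 active = activation above the run cutoff, the mean activation of all test compounds plus 3 SD, cut at about 18% in these data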
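Assay system: CHO-K1 hM5 cells. Also added: acetylcholine at EC20 concentration, added after compound. Dosing: 3 µM, single dose. Times: compound preincubation 140 s before EC20 acetylcholine addition. Signal: Fluo-8 calcium fluorescence. Measure: % activation relative to EC20 and EC100 ACh responses. Repeats: singlicate, one well per test compound.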
M5 ag = human M5 muscarinic receptor agonists, primary screen, CHO-K1 cells, Fluo-8 calcium fluorescence; Muscarinic acetylcholine receptor M5 (Homo sapiens), P08912; CHO-K1 hM5 cells; 0% DMSO wells, 100% maximal acetylcholine response; activation, % at 3 µM; 0.19% of 360,000 active; AID 624037, 2012;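 active = activation above the run's mean over test compounds plus 3 SD, cut at about 23% in these data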;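 also: signal is peak over basal fluorescence ratio across the kinetic read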
CHRM1 PAM = human M1 muscarinic receptor positive allosteric modulators, primary screen, CHO-K1 cells, Fluo-8 calcium fluorescence, 1536-well; Muscarinic acetylcholine receptor M1 (Homo sapiens), P11229; CHO-K1 hM1, ACh EC20; 0% = ACh EC20, 100% = maximal ACh; activation, % at 3 µM; 0.088% of 360,000 active; in the data active = activation above about 19%, passing the limit was not always enough
CHRM1 antagonist = human M1 muscarinic receptor antagonists, primary screen, CHO-K1 cells, Fluo-8 calcium fluorescence, 1536-well; 1.3% of 360,000 active; inhibition, % at 3 µM; CHO-K1 hM1, ACh EC80 antagonist; Muscarinic acetylcholine receptor M1 (Homo sapiens), P11229;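 active = percent inhibition above its own plate's cutoff, namely the mean of that plate's compound wells plus 3 SD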;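 also: peak over basal fluorescence ratio during 140 s after agonist addition; 0% = ACh EC80 plus DMSO and 100% = DMSO alone without agonist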
M5 antag = human M5 muscarinic receptor antagonists, primary screen, CHO cells, Fluo-8 calcium fluorescence; AID 624040, 2012; inhibition, % at 3 µM; 0.59% of 360,000 active; Muscarinic acetylcholine receptor M5 (Homo sapiens), P08912; CHO-hM5 cells, ACh EC80;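 active = inhibition above a per-plate cutoff, the mean of that plate's test compounds plus 3 SD, cut at about 27% in these data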;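 also: 0% = acetylcholine EC80 with DMSO and 100% = DMSO without agonist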
* = called active by the depositor; . = no result given. A selection: hits, their analogues and other compounds. The true share with any hit is near 2.2%.

SMILES | CHRM1 agonist | M5 PAM | M5 ag | CHRM1 PAM | CHRM1 antagonist | M5 antag
c1ccc2c(c1)CSc1ccccc1C2C1=NCCN1 (stereo unspecified) | -11 | -8 | -8 | -4 | -15 | 7
CCC1(C)OC(c2ccccc2)=C/C(=C/C=C2C(=O)NC(=O)NC2=O)O1 (stereo unspecified) | 23* | -19 | 61* | -6 | 21 | 5
COc1ccc(/C=C/C=C2C(=O)NC(=S)NC2=O)cc1 | -1 | 3 | 3 | 8 | -11 | 10
C(=NN1CCCCCC1)c1c[nH]c2ccccc12 | -3 | 5 | -3 | -9 | 18 | 10
COc1cccc(C(=O)C2CCCN(Cc3cccc(C)n3)C2)c1 (stereo unspecified) | -12 | -2 | -7 | -30 | 27* | 8
O=C1NCN(c2ccccc2)C12CCN(C(CCc1ccccc1)c1nnnn1C1CCCCC1)CC2 (stereo unspecified) | -1 | 2 | 5 | -4 | -3 | 9
O=C(c1cccc2ccccc12)C1CCCN(C2CCC2)C1 (stereo unspecified) | 16* | -17 | -9 | -14 | 26* | 10
C[N+](C)(C)c1ccccc1 | 39* | -17 | 52* | -13 | -17 | -1
O=C1NC(=O)N(c2ccccc2)C(=O)/C1=C/c1ccc(Sc2ccccc2)o1 | -4 | 6 | 2 | 8 | 5 | -1
COc1cc(C=C2C(=O)NC(=O)NC2=O)ccc1OCc1ccc([N+](=O)[O-])cc1 | -3 | 1 | 5 | 1 | 1 | 9
CC(C)[N+](C)(CCC(C(N)=O)(c1ccccc1)c1ccccc1)C(C)C | -8 | -18 | -1 | -26 | 99* | 99*
COc1ccc(C(=O)OCC2CN2c2cccc([N+](=O)[O-])c2)cc1 (stereo unspecified) | . | -11 | -1 | . | . | 9
Cc1cc(-c2cc(C)c(N)c(C)c2)cc(C)c1N | -1 | 2 | 0 | -5 | 4 | -2
CCOC(=O)/C(CCCN(CC)CC)=N\O | -5 | -16 | -11 | -19 | 78* | 35*
COc1ccc(CCNC(=O)c2c(N)n(CCN3CCOCC3)c3nc4ccccc4nc23)cc1OC | -1 | -15 | 0 | -11 | 24 | 34*
COc1cccc(C(=O)C2CCCN(Cc3ccc4nsnc4c3)C2)c1 (stereo unspecified) | -7 | -4 | -17 | -22 | 34* | 4
Cc1cccc(CN2CCCC(C(=O)c3cccc(OC(C)C)c3)C2)n1 (stereo unspecified) | -12 | 4 | -8 | -30 | 17 | -13
COc1cccc(C(c2nnnn2-c2c(C)cccc2C)N2CCC(n3c(=O)[nH]c4ccccc43)CC2)c1OC (stereo unspecified) | -2 | -11 | -3 | -6 | 2 | -3
CS(=O)(=O)c1ccc(C2=C(CNC(=O)c3nccs3)[C@H]3CC[C@@H](C2)N3CCOc2ccccc2)cc1 | -11 | -13 | -3 | -26 | 56* | 13
O=C1NC(=O)N(c2ccccc2F)C(=O)/C1=C/c1ccc(Sc2nc3ccccc3[nH]2)o1 | 17* | -9 | 16 | -9 | 10 | 5
CC1OC(C[N+](C)(C)C)CC1O (stereo unspecified) | 114* | -13 | 102* | -13 | 88* | 95*
CCCC[N+]12CCC(CC1)C(=C(c1ccccc1)c1ccccc1)C2 | -14 | -19 | -9 | -26 | 99* | 72*
CCn1ccnc1CN1CCCC(C(=O)c2ccc(SC)cc2)C1 (stereo unspecified) | -9 | -11 | -8 | -26 | 77* | 8
O=P(NCc1ccccc1)(Oc1ccccc1)Oc1ccccc1 | -5 | -9 | 2 | -5 | 7 | 7
CCN(CC)CCC(=O)O[C@H]1CC[C@]2(C)C3CC[C@@]4(C)C(CC[C@]4(C)O)C3CC[C@H]2C1 (stereo partly specified) | 8 | -37 | 1 | -27 | 50* | 27
SMILES | CHRM1 agonist | M5 PAM | M5 ag | CHRM1 PAM | CHRM1 antagonist | M5 antag
Clc1ccc(C[n+]2c(-c3ccccc3)cc(-c3ccccc3)cc2-c2ccccc2)cc1 | -6 | -19 | -9 | -14 | 36* | 23
CCOC(=O)C(O)(c1ccc(NC(=O)Oc2ccccc2)cc1)C(F)(F)F (stereo unspecified) | -7 | -1 | 0 | 1 | 3 | 4
CCOc1cccc(CNCCc2c(C)[nH]c3ccc(OC(F)(F)F)cc23)c1O | 10 | -15 | 24* | -11 | 37* | 42*
O=C1NCN(c2ccccc2)C12CCN(C(c1cc3ccccc3o1)c1nnnn1C1CCCCC1)CC2 (stereo unspecified) | 0 | 1 | 4 | -5 | 1 | -7
COc1cccc(CNC2CN3CCC2CC3)c1OC (stereo unspecified) | -12 | -24 | -6 | -35 | 73* | 60*
COc1c(C)cc(C(=O)C2CCCN(Cc3cccc(C)n3)C2)cc1C (stereo unspecified) | -12 | 2 | -8 | -30 | 33* | -10
CN1CCN(C(=O)COc2ccc(S(=O)(=O)NC3CCCCC3)cc2Cl)CC1 | -2 | 21* | 2 | 9 | -11 | -19
CCCCCCn1c(O)c(C=Nc2c(C)n(C)n(-c3ccccc3)c2=O)c(=O)[nH]c1=O | -6 | 25* | -4 | -18 | 47* | 19
CCN(CC)c1ccc(/C=C/[N+](=O)[O-])cc1 | 70* | -31 | 96* | -8 | 53* | 90*
Cc1ccccc1NC(=O)N1Cc2ccccc2-n2nncc2C1 | -2 | 1 | 1 | 0 | -1 | 7
Cc1ccccc1N1CCN(C2CCCN(C(=O)Cc3c(C)noc3C)C2)CC1 (stereo unspecified) | -6 | 8 | 0 | 13 | -14 | -18
CCC[N+]12CCC(CC1)C(=C(c1ccccc1)c1ccccc1)C2 | -7 | -20 | -10 | -25 | 99* | 94*
CC1=C(C)CN2CC(C#N)=C(N)C2C1 (stereo unspecified) | -4 | -3 | 3 | 2 | -3 | -6
CCN(CC)CCO | 2 | 4 | 0 | 15 | -21 | 1

High-throughput results: PubChem, The Scripps Research Institute Molecular Screening Center
